Consider one compound from ChEMBL document CHEMBL4376891, “Benzenesulfonamide Derivatives as Calcium/Calmodulin-Dependent Protein Kinase Inhibitors and Antiviral Agents against Dengue and Zika Virus Infections” (J Med Chem, 2020).

The subject of data set [1] is dengue virus type 2. Nature of the data set: Antiviral activity against Dengue virus 2 infected in human BE(2)-C cells assessed as NS3 protein expression at 6.25 uM treated during 0 to 3 hrs post infection by Western blot analysis (reference value: 100%). In kind it is functional. The procedure, abridged: (§1)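 Time-of-addition design: BE(2)C cells were infected with DENV-2 or ZIKV at MOI 1. Compound at 3.125 or 6.25 μM was present either during adsorption (0–3 hpi) or afterward (3–24 hpi). Viral protein was immunoblotted against actin, with the ratio as % of the solvent control.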

Data set [2] deals with BE(2)-C. The data set can be described thus: Cytotoxicity against human BE(2)-C cells assessed as reduction in cell viability up to 12.5 uM incubated overnight by trypan blue assay relative to control. The class given is cell-based. Put shortly: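 Viable BE(2)C cell number after overnight exposure to compound up to 12.5 μM, counted by trypan blue exclusion; expressed as percent of solvent control, mean ± SD of 3 independent experiments.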

The subject of data set [3] is Zika virus. Nature of the data set: Antiviral activity against Zika virus infected in human BE(2)-C cells assessed as NS3 protein expression at 12.5 uM incubated for 48 hrs by Western blot analysis (reference value: 100%). The class given is functional. The procedure, abridged:
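BE(2)C cells were infected with ZIKV PRVABC59 at MOI 0.1 for 48 h, with or without compound at increasing concentrations. Viral protein was immunoblotted with actin as loading control. The band-density ratio was given as % of the solvent control. Mean ± SD, 3 independent experiments.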

For data set [4], the system named is Zika virus. The data set can be described thus: Antiviral activity against Zika virus infected in human BE(2)-C cells transfected with shLacZ assessed as NS3 protein expression at 6.25 uM incubated for 48 hrs by Western blot analysis (reference value: 100%). The class given is functional.
The test system of data set [5] is dengue virus type 2. The data set can be described thus: Antiviral activity against Dengue virus 2 infected in human BE(2)-C cells assessed as NS3 protein expression at 3.125 uM treated during 0 to 3 hrs post infection by Western blot analysis (reference value: 100%). The class given is functional. The procedure, abridged: as §1
For data set [6], the system named is dengue virus type 2. The data set can be described thus: Antiviral activity against Dengue virus 2 infected in human HMC3 cells assessed as reduction in viral progeny production at 1.56 to 12.5 uM incubated for 48 hrs by Virus titer assay. The class given is functional, organism-based. The procedure, abridged: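 Human microglial HMC3 cells in MEM with 10% FBS were infected with DENV-2 PL046 at MOI 0.1 for 48 h in the presence of noncytotoxic compound concentrations. Progeny virus was titrated by plaque assay on BHK-21 cells, expressed as log PFU/mL.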

The test system of data set [7] is dengue virus type 2. The data set can be described thus: Antiviral activity against DENV-2 NGC-N infected in Stat1-/- mouse assessed as improvement in mouse survival by measuring median survival time at 4 to 8 mg/kg, po dosed 8 hrs after infection and ending at day 6 after infection (8 hrs delay) (reference value: 8 days). In kind it is functional.
The test system of data set [8] is dengue virus type 2. Nature of the data set: Antiviral activity against Dengue virus 2 infected in human BE(2)-C cells assessed as NS3 protein expression at 3.125 uM incubated for 48 hrs by Western blot analysis (reference value: 100%). In kind it is functional. Put shortly:
(§2)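 BE(2)C neuroblastoma cells in RPMI 1640 with 10% FBS were infected with DENV-2 PL046 at MOI 0.1 for 48 h, without or with compound at increasing concentrations. NS3 was immunoblotted with actin as loading control. The NS3:actin densitometry ratio was expressed as % of the DMSO control. Mean ± SD of 3 independent experiments.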

Data set [9] deals with BE(2)-C. The data set can be described thus: Cytotoxicity against human BE(2)-C cells assessed as reduction in cell viability up to 12.5 uM incubated overnight by LDH assay relative to control. The class given is cell-based. Put shortly: (§3)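 BE(2)C cells (RPMI 1640, 10% FBS) exposed overnight to compound at concentrations up to 12.5 μM; XTT (proliferation) or LDH release (cytotoxicity) read by absorbance at 490 nm. Values normalized to solvent control (%), mean ± SD of 3 independent experiments.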

The test system of data set [10] is Zika virus. Nature of the data set: Antiviral activity against Zika virus infected in human BE(2)-C cells assessed as NS3 protein expression at 6.25 uM treated during 0 to 3 hrs post infection by Western blot analysis (reference value: 100%). In kind it is functional. Put shortly:
as §1

The next data set concerns Sindbis virus. Nature of the data set: Antiviral activity of eGFP-fused Sindbis virus infected in human HMC3 cells at 0.781 to 12.5 uM incubated for 24 hrs by immunofluorescence microscopy. The class given is functional, organism-based.
For data set [11], the system named is dengue virus type 2. Nature of the data set: Antiviral activity against Dengue virus 2 infected in human BE(2)-C cells assessed as NS3 protein expression at 6.25 uM incubated for 48 hrs by Western blot analysis (reference value: 100%). The class given is functional. The procedure, abridged: as §2
Data set [12] has as its system dengue virus type 2. Nature of the data set: Antiviral activity against eGFP-fused Dengue virus 2 infected in human BE(2)-C cells assessed as viral infection level by measuring intensity of eGFP emission from infected cells at 3.13 uM incubated for 24 hrs relative to control. The class given is functional. Put shortly: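 BE(2)C cells, in RPMI 1640 with 10% FBS, were infected with DENV-2-eGFP reporter virus (MOI 1) for 24 h with or without compound, using DMSO as solvent control. Cells were fixed in 4% paraformaldehyde and stained with Hoechst, then imaged by high-content analysis. eGFP intensity per cell number is given as % of solvent control. Values are means of 3 experiments.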

The test system of data set [13] is dengue virus type 2. The data set can be described thus: Antiviral activity against Dengue virus 2 infected in human BE(2)-C cells assessed as NS3 protein expression at 6.25 uM treated during 3 to 24 hrs post infection by Western blot analysis (reference value: 100%). The class given is functional. Put shortly:
as §1

Data set [14] concerns dengue virus type 2. Nature of the data set: Antiviral activity against Dengue virus 2 infected in human BE(2)-C cells transfected with shCaMKIIalpha assessed as NS3 protein expression at 6.25 uM incubated for 48 hrs by Western blot analysis (reference value: 100%). In kind it is functional.
In data set [15] the test system is Zika virus. As to conditions: 3.125 to 6.25 uM.
The test system of data set [16] is Zika virus. The data set can be described thus: Antiviral activity against Zika virus infected in Stat1-/- mouse assessed as time delay in virus-induced mouse mortality at 8 mg/kg/day, po dosed immediately following viral infection followed by daily dosing for 6 days (reference value: 13 days). In kind it is functional.
The test system of data set [17] is BE(2)-C. Nature of the data set: Cytotoxicity against human BE(2)-C cells assessed as reduction in cell proliferation up to 12.5 uM incubated overnight by XTT assay relative to control. In kind it is cell-based. Put shortly: as §3
In data set [18] the test system is Zika virus. The data set can be described thus: Antiviral activity against Zika virus infected in human BE(2)-C cells assessed as NS3 protein expression at 3.125 uM treated during 0 to 3 hrs post infection by Western blot analysis (reference value: 100%). The class given is functional. Put shortly:
as §1

The test system of data set [19] is dengue virus type 2. Nature of the data set: Antiviral activity against fluorescently labeled Dengue virus 2 infected in human BE(2)-C cells at 3.125 uM by confocal microscopy. In kind it is functional, organism-based. The procedure, abridged: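 DENV-2 or ZIKV was concentrated and labeled with atto-647N dye. BE(2)C cells were pretreated with solvent or 3.125 µM, then incubated at 37 °C with labeled DENV-2 for 30 min or ZIKV for 60 min. Cells were fixed in 4% paraformaldehyde, membranes stained with WGA-488, and intracellular virus signal imaged by confocal microscopy.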

In data set [20] the test system is Zika virus. The data set can be described thus: Antiviral activity against Zika virus infected in human BE(2)-C cells assessed as suppression of viral-induced CaMKIIalpha activation at 3.125 uM incubated for 4 hrs by confocal microscopy. In kind it is functional, organism-based.

Calls of active or inactive are those of the source. No cut-off for these calls is given here.

As for `COc1ccc(S(=O)(=O)N(CCCC(=O)C2CCCCCC2)c2ccccc2)cc1`, the Activity in the data set with dengue virus type 2 [1] was 27.3%; with BE(2)-C [2] it was “Non-Toxic”; with Zika virus [3], 0.1%; with Zika virus [4], 25.9%; with dengue virus type 2 [5], 72.5%; in the data set with dengue virus type 2 [8], 54.5%. Also, the Activity result in the data set with BE(2)-C [9] is reported as “Non-Toxic”; with Zika virus [10], 20.1%; in the data set with dengue virus type 2 [11], 23.1%; with dengue virus type 2 [12] it was 9.6%; with dengue virus type 2 [13], 55.3%; with dengue virus type 2 [14], 75.4%. Further, the Activity entry with BE(2)-C [17] was “Non-Toxic”; in the data set with Zika virus [18], 60.1%. Also, the outcome with dengue virus type 2 [6], in the data set on Sindbis virus, in the data set on dengue virus type 2 [19] and with Zika virus [20] was Active. In addition, the MST with dengue virus type 2 [7] turned out to be 10 days. For the same compound, the inhibition result in the data set with Zika virus [15] was “inactive”. Further, in the data set with Zika virus [16], the Time was determined as 18 days.
